Reference: ChEMBL document CHEMBL3992547, “Antimicrobial activity of rhodanine-3-acetic acid derivatives” (Bioorg Med Chem, 2017)
Converted amounts (≈) assume the structure as drawn. The source made the active and inactive calls. The calls are words filed in the database; no cut-off is given here.

Tests used:
[1] = tested on: Mycobacterium kansasii; assay: Antimycobacterial activity against Mycobacterium kansasii isolate 6509/96 after 21 days by micromethod; assay type: functional; conditions: isolate 6509/96, 504 h
[2] = tested on: Mycobacterium kansasii; assay: Antimycobacterial activity against Mycobacterium kansasii isolate 6509/96 after 14 days by micromethod; assay type: functional; conditions: isolate 6509/96, 336 h
[3] = tested on: Mycobacterium kansasii; assay: Antimycobacterial activity against Mycobacterium kansasii isolate 6509/96 after 7 days by micromethod; assay type: functional; conditions: isolate 6509/96, 168 h
[4] = tested on: Mycobacterium avium; assay: Antimycobacterial activity against Mycobacterium avium 330/88 measured after 21 days by micromethod; assay type: functional; conditions: 330/88, 504 h
[5] = tested on: Mycobacterium tuberculosis; assay: Antimycobacterial activity against Mycobacterium tuberculosis H37Rv 331/88 measured after 21 days by micromethod; assay type: functional; conditions: H37Rv 331/88, 504 h
[6] = tested on: Mycobacterium kansasii; assay: Antimycobacterial activity against Mycobacterium kansasii isolate 235/80 after 14 days by micromethod; assay type: functional; conditions: isolate 235/80, 336 h
[7] = Solubility of the compound in Sula's semisynthetic medium up to 1 mM; assay type: physicochemical
[8] = tested on: Mycobacterium kansasii; assay: Antimycobacterial activity against Mycobacterium kansasii isolate 235/80 after 21 days by micromethod; assay type: functional; conditions: isolate 235/80, 504 h
[9] = tested on: Mycobacterium tuberculosis; assay: Antimycobacterial activity against Mycobacterium tuberculosis H37Rv 331/88 measured after 14 days by micromethod; assay type: functional; conditions: H37Rv 331/88, 336 h
[10] = tested on: Lichtheimia corymbifera; assay: Antifungal activity against Absidia corymbifera 272 after 24 to 48 hrs hrs by microdilution broth assay; assay type: functional
In short: (§1)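 Broth microdilution per CLSI M27-A3 and M38-A2 in RPMI 1640 with glutamine, buffered to pH 7.0 with MOPS. Compounds are diluted in DMSO. Final inoculum is 5 × 10³ CFU/mL for yeasts and 0.5–5 × 10⁴ CFU/mL for moulds. Plates are incubated in the dark at 35 °C in humid air and read visually and/or at 540 nm after 24 and 48 h. MIC is ≥80% growth reduction (IC₈₀) for yeasts and ≥50% (IC₅₀) for filamentous fungi.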

[11] = tested on: Mycobacterium kansasii; assay: Antimycobacterial activity against Mycobacterium kansasii isolate 235/80 after 7 days by micromethod; assay type: functional; conditions: isolate 235/80, 168 h
[12] = tested on: Pichia kudriavzevii; assay: Antifungal activity against Candida krusei E28 after 24 to 48 hrs hrs by microdilution broth assay; assay type: functional; in short: as §1
[13] = tested on: Klebsiella pneumoniae; assay: Antibacterial activity against ESBL positive Klebsiella pneumoniae J 14368/08 up to 500 uM incubated for 24 to 48 hrs under dark condition by microdilution broth assay; assay type: functional
In short: (§2)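 Broth microdilution per M07-A07, modified, in Mueller-Hinton broth adjusted to pH 7.4 (±0.2). Inoculum is prepared in sterile water to McFarland 0.5 (1.5 × 10⁸ CFU/mL). Plates are incubated in the dark at 35 °C in humid air. MIC is read after 24 and 48 h as at least 95% growth reduction versus control (IC₉₅).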

[14] = tested on: Pseudomonas aeruginosa; assay: Antibacterial activity against Pseudomonas aeruginosa CCM 1961 up to 500 uM incubated for 24 to 48 hrs under dark condition by microdilution broth assay; assay type: functional; in short: as §2
[15] = tested on: Mycobacterium avium; assay: Antimycobacterial activity against Mycobacterium avium 330/88 measured after 14 days by micromethod; assay type: functional; conditions: 330/88, 336 h
[16] = tested on: Klebsiella pneumoniae; assay: Antibacterial activity against Klebsiella pneumoniae D 11750/08 up to 500 uM incubated for 24 to 48 hrs under dark condition by microdilution broth assay; assay type: functional; in short: as §2
[17] = tested on: Staphylococcus aureus; assay: Antibacterial activity against Staphylococcus aureus CCM 4516/08 incubated for 24 hrs under dark condition by microdilution broth assay; assay type: functional; conditions: CCM 4516/08, 24 h; in short: as §2
[18] = tested on: Staphylococcus epidermidis; assay: Antibacterial activity against Staphylococcus epidermidis H 6966/08 incubated for 48 hrs under dark condition by microdilution broth assay; assay type: functional; conditions: H 6966/08, 48 h; in short: as §2
[19] = tested on: Enterococcus; assay: Antibacterial activity against Enterococcus sp. J 14365/08 incubated for 24 hrs under dark condition by microdilution broth assay; conditions: J 14365/08, 24 h
[20] = tested on: Escherichia coli; assay: Antibacterial activity against Escherichia coli CCM 4517 incubated for 24 hrs under dark condition by microdilution broth assay; assay type: functional; conditions: CCM 4517, 24 h; in short: as §2
[21] = tested on: Staphylococcus aureus; assay: Antibacterial activity against Staphylococcus aureus CCM 4516/08 incubated for 48 hrs under dark condition by microdilution broth assay; assay type: functional; conditions: CCM 4516/08, 48 h; in short: as §2
[22] = tested on: Staphylococcus aureus; assay: Antibacterial activity against methicillin-resistant Staphylococcus aureus H 5996/08 incubated for 48 hrs under dark condition by microdilution broth assay; assay type: functional; conditions: H 5996/08, 48 h
In short: (§3)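 Microdilution broth method modified per M07-A07, in Mueller-Hinton broth adjusted to pH 7.4 (±0.2). Inoculum made in sterile water to 0.5 McFarland (1.5 × 10⁸ CFU/mL). Plates incubated in the dark at 35 °C in a humid atmosphere, with reads at 24 and 48 h. MIC taken as at least 95% growth reduction (IC₉₅) versus control.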

[23] = tested on: Enterococcus; assay: Antibacterial activity against Enterococcus sp. J 14365/08 incubated for 48 hrs under dark condition by microdilution broth assay; conditions: J 14365/08, 48 h
[24] = tested on: Escherichia coli; assay: Antibacterial activity against Escherichia coli CCM 4517 incubated for 48 hrs under dark condition by microdilution broth assay; assay type: functional; conditions: CCM 4517, 48 h; in short: as §2
[25] = tested on: Staphylococcus aureus; assay: Antibacterial activity against methicillin-resistant Staphylococcus aureus H 5996/08 incubated for 24 hrs under dark condition by microdilution broth assay; assay type: functional; conditions: H 5996/08, 24 h; in short: as §3
[26] = tested on: Staphylococcus epidermidis; assay: Antibacterial activity against Staphylococcus epidermidis H 6966/08 incubated for 24 hrs under dark condition by microdilution broth assay; assay type: functional; conditions: H 6966/08, 24 h; in short: as §2

For `COc1ccc(NC(=O)CN2C(=O)CSC2=S)cc1`, the MIC [1] was 1000 µM (≈ 296 µg/mL), the MIC [2] was 500 µM (≈ 148 µg/mL) and the MIC [3] was 500 µM (≈ 148 µg/mL). It also gave an MIC [4] greater than 1000 µM, an MIC [5] of 1000 µM (≈ 296 µg/mL) and an MIC [6] of 500 µM (≈ 148 µg/mL). For the same compound, the solubility [7] was “Soluble”, the MIC [8] was 1000 µM (≈ 296 µg/mL) and the MIC [9] was 500 µM (≈ 148 µg/mL). The Activity [10] was “inactive”, the MIC [11] was 500 µM (≈ 148 µg/mL) and the Activity [12] was “inactive”. The Activity [13] was “inactive”, the Activity [14] was “inactive” and the MIC [15] was 1000 µM (≈ 296 µg/mL). For the same compound, the Activity [16] was “inactive”.
`NNC(=O)c1ccncc1` [ISONIAZID] gave an MIC [1] of 16 µM (≈ 2.19 µg/mL), an MIC [2] of 8 µM (≈ 1.1 µg/mL) and an MIC [3] of 4 µM (≈ 0.549 µg/mL). It also gave an MIC [4] greater than 250 µM, an MIC [5] of 1 µM (≈ 0.137 µg/mL) and an MIC [6] greater than 250 µM. It also gave an MIC [8] greater than 250 µM, an MIC [9] of 0.5 µM (≈ 0.0686 µg/mL) and an MIC [11] greater than 250 µM. It also gave an MIC [15] greater than 250 µM.
Work on `O=C(O)CN1C(=O)/C(=C/c2cc(Cl)ccc2O)SC1=S` yielded an MIC [1] of 125 µM (≈ 41.2 µg/mL), an MIC95 [17] of 250 µM (≈ 82.4 µg/mL) and an MIC [2] of 62.5 µM (≈ 20.6 µg/mL). It also gave an MIC95 [18] of 62.5 µM (≈ 20.6 µg/mL), an MIC [3] of 32 µM (≈ 10.6 µg/mL) and an MIC [4] of 62.5 µM (≈ 20.6 µg/mL). It also gave an MIC [5] of 62.5 µM (≈ 20.6 µg/mL), an MIC95 [19] of 125 µM (≈ 41.2 µg/mL) and an MIC [6] of 62.5 µM (≈ 20.6 µg/mL). For the same compound, the MIC95 [20] was 500 µM (≈ 165 µg/mL), the solubility [7] was “Soluble” and the MIC [8] was 62.5 µM (≈ 20.6 µg/mL). For the same compound, the MIC95 [21] was 250 µM (≈ 82.4 µg/mL), the MIC [9] was 32 µM (≈ 10.6 µg/mL) and the MIC95 [22] was 125 µM (≈ 41.2 µg/mL). For the same compound, the Activity [10] was “inactive”, the MIC95 [23] was 500 µM (≈ 165 µg/mL) and the MIC [11] was 32 µM (≈ 10.6 µg/mL). The MIC95 [24] was greater than 500 µM, the Activity [12] was “inactive” and the Activity [13] was “inactive”. For the same compound, the MIC95 [25] was 125 µM (≈ 41.2 µg/mL), the Activity [14] was “inactive” and the MIC [15] was 62.5 µM (≈ 20.6 µg/mL). The MIC95 [26] was 62.5 µM (≈ 20.6 µg/mL) and the Activity [16] was “inactive”.
